Data on 9 compounds can be found in PMC9064899 (The FEBS journal, 2021).

Molecules are shown by their SMILES. Residue numbers refer to the chain shown, from its start.

Assay [1] has as its system FIXgla-PC/HEK293 reporter cells. The assay can be described thus: VKD carboxylation of reporter protein FIXgla-PC supported by K vitamins. The class given is cell-based, human. Conditions: intact FIXgla-PC/HEK293 cells, 0.015 nM to 1000 nM, 24 hours. In a few lines:
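Intact FIXgla-PC/HEK293 cells (stable reporter: protein C with factor IX Gla domain) were grown in DMEM/F12 with 10% FBS. They were incubated for 24 h with vitamin K1, MK-4, vitamin K3 or MK-1/2/3/4/7 at 0.015 nM to 1000 nM, from stocks in polyethoxylated castor oil. Carboxylated reporter was measured by ELISA (anti-carboxylated FIXgla capture, HRP anti-protein C, ABTS).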

Assay [2] has as its system UBIAD1-deficient FIXgla-PC/HEK293 reporter cells. The experiment in a line: VKD carboxylation of FIXgla-PC supported by K vitamins in UBIAD1-knockout cells. Conditions: for support of VKD carboxylation of reporter protein: UBIAD1-deficient (knockout) FIXgla-PC/HEK293 cells. The class given is cell-based, human. In a few lines:
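Ubiad1-knockout FIXgla-PC/HEK293 reporter cells were cultured for 24 h with increasing concentrations of vitamin K1, MK-4, vitamin K3, or menaquinones with 1–4 or 7 isoprene units. K vitamin stocks were made in polyethoxylated castor oil. Carboxylated FIXgla-PC was determined by ELISA, and half-maximal stimulation concentration (EC50) came from curve fitting. Mean ± SD.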

The test system of a further assay is mutant zebrafish. Conditions: L65Q mutant zebrafish; cited from earlier work.
The next assay has as its target T1, UBIAD1 (Homo sapiens, UniProt Q9Y5Z9).
T1 sequence (Q9Y5Z9 1-338): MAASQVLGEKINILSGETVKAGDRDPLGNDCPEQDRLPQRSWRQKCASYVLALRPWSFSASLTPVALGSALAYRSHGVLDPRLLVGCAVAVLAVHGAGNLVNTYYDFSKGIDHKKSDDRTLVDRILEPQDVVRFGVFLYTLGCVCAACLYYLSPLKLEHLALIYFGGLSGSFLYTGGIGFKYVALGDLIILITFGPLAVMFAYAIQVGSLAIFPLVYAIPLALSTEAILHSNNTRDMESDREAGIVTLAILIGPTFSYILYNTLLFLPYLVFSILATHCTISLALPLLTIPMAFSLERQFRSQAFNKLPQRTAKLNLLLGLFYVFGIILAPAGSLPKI
The assay can be described thus: UBIAD1 activity with exogenous isoprenyl pyrophosphates in statin-blocked cells. In kind it is cell-based. Conditions: 1 μM vitamin K3, 10 μM atorvastatin or simvastatin, 20 μM GPP, FPP or GGPP. In a few lines: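 FIXgla-PC/HEK293 reporter cells were pre-incubated for 12 h with 10 μM atorvastatin or simvastatin to block endogenous isoprenyl pyrophosphate. Medium then contained 1 μM vitamin K3, statin (10 μM) and 20 μM GPP, FPP or GGPP as side-chain substrate. Carboxylated FIXgla-PC was quantified by ELISA and normalized to GGPP (100%). Mean ± SD, n=3 independent experiments.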

In the next assay the test system is kidneys. Conditions: kidneys of atorvastatin-treated mice; cited from earlier work.
Assay [3] concerns FIXgla-PC/HEK293 reporter cells. The assay can be described thus: Inhibition of vitamin K3-supported VKD carboxylation. In kind it is cell-based, human. Conditions: 1 μM vitamin K3 as substrate, 24 hours. The method, boiled down: (§1)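 HEK293 cells stably expressing FIXgla-PC (protein C whose Gla domain is replaced by that of factor IX), grown in DMEM/F12 with 10% FBS. Vitamin K stocks are made in polyethoxylated castor oil. Cells are cultured with vitamin K for 24 h. The medium is collected and used directly in an ELISA for carboxylated FIXgla-PC, with an anti-carboxylated FIX Gla-domain mAb, HRP anti-protein C and ABTS substrate.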

Assay [4] has the same test system. The experiment in a line: Inhibition of vitamin K1-supported VKD carboxylation. In kind it is cell-based, human. Conditions: 5 μM vitamin K1 as substrate, 24 hours. In a few lines: as §1
In the next assay the target is T2, UBIAD1 K181A (Homo sapiens, UniProt Q9Y5Z9, K181A).
T2 sequence (Q9Y5Z9 1-338 K181A): T1 sequence (Q9Y5Z9 1-338) with K181A
The experiment in a line: GGPP recognition by UBIAD1 variant. In kind it is cell-based. Conditions: 1 μM vitamin K3, statin-blocked mevalonate pathway. In a few lines:
(§2)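 Ubiad1-knockout FIXgla-PC/HEK293 cells were transiently transfected with wild-type or mutant UBIAD1. At 24 h they were pre-treated with 10 μM atorvastatin for 3 h. They were then given 1 μM vitamin K3, 10 μM atorvastatin and increasing GGPP for 24 h. Carboxylated FIXgla-PC was read by ELISA, and GGPP EC50 came from a curve fit. Mean ± SD.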

Another assay concerns the target T3, UBIAD1 G186R (Homo sapiens, UniProt Q9Y5Z9, G186R).
T3 sequence (Q9Y5Z9 1-338 G186R): T1 sequence (Q9Y5Z9 1-338) with G186R
The assay can be described thus: GGPP recognition by UBIAD1 variant. Conditions: 1 μM vitamin K3, statin-blocked mevalonate pathway. The class given is cell-based. The method, boiled down: as §2

In the case of `CC(C)=CCC/C(C)=C/CC/C(C)=C/CC/C(C)=C/CC1=C(C)C(=O)c2ccccc2C1=O` [MK-4, menaquinone-4], the “support of VKD carboxylation of reporter protein” value (from here on “support … of reporter protein”) in [1] and in assay [2] was “efficiently support VKD carboxylation” in each case. The “rescue of the vascular phenotype” value in the assay with mutant zebrafish is 58%.

Regarding `CC1=C(C/C=C(\C)CCC[C@H](C)CCC[C@H](C)CCCC(C)C)C(=O)c2ccccc2C1=O` [vitamin K1, phylloquinone], the “support … of reporter protein” value in [2] is on record as “efficiently support VKD carboxylation”. Also, in the assay with mutant zebrafish, the “rescue of the vascular phenotype” value was 6%.

On to `CC(C)=CCC/C(C)=C/CC/C(C)=C/COP(=O)(O)OP(=O)(O)O` [FPP, farnesyl pyrophosphate], for which the “support of VKD carboxylation as side chain source” value (“support … as side chain source” below) at UBIAD1 is reported as “support VKD carboxylation”.

Turning to `CC(C)=CCC/C(C)=C/CC/C(C)=C/CC/C(C)=C/CC/C(C)=C/CC/C(C)=C/CC/C(C)=C/CC1=C(C)C(=O)c2ccccc2C1=O` [MK-7], in assay [1], the “support … of reporter protein” value is reported as “efficiently support VKD carboxylation”. Besides, the “carboxylation efficiency relative to MK-4” value in assay [2] (MK-7 higher than MK-4) is on record as “about 3 fold”. In addition, in [2] (read-out: EC50 (half-maximal stimulation concentration) of K vitamins for VKD carboxylation, UBIAD1-deficient FIXgla-PC/HEK293 cells), the EC50 amounted to 2.3 nM.

In the case of `CC(C)c1c(C(=O)Nc2ccccc2)c(-c2ccccc2)c(-c2ccc(F)cc2)n1CC[C@@H](O)C[C@@H](O)CC(=O)O` [atorvastatin], the “reduction of MK-4 production” value in the assay on kidneys is listed as ~ 45%. In assay [3], the “inhibition of VKD carboxylation” value is listed as “dose-response inhibition of VKD carboxylation”. For the same compound, in assay [4], the “effect on vitamin K1-supported carboxylation” value is on record as “do not affect vitamin K1-supported carboxylation”.

Take `CC(C)=CCC/C(C)=C/CC/C(C)=C/CC/C(C)=C/COP(=O)(O)OP(=O)(O)O` [GGPP, geranylgeranyl pyrophosphate]: the “increase of EC50 value of GGPP vs wild-type” value on UBIAD1 K181A and on UBIAD1 G186R was 5 fold each time. Besides, the “support … as side chain source” value at UBIAD1 is reported as “support VKD carboxylation”.

As for `CC(C)=CCC1=C(C)C(=O)c2ccccc2C1=O` [MK-1], the “support … of reporter protein” value in assay [2] is listed as “unable to support VKD carboxylation”.

As to `CC(C)=CCC/C(C)=C/COP(=O)(O)OP(=O)(O)O` [GPP, geranyl pyrophosphate], the “support … as side chain source” value at UBIAD1 is recorded as “support VKD carboxylation”.

As to `CCC(C)(C)C(=O)O[C@H]1C[C@@H](C)C=C2C=C[C@H](C)[C@H](CC[C@@H]3C[C@@H](O)CC(=O)O3)[C@H]21` [simvastatin], the “inhibition of VKD carboxylation” value in assay [3] is “dose-response inhibition of VKD carboxylation”. Besides, in assay [4], the “effect on vitamin K1-supported carboxylation” value is reported as “do not affect vitamin K1-supported carboxylation”.
